The values below come from ChEMBL document CHEMBL2021785, “Compounds of Alpinia katsumadai as potential efflux inhibitors in Mycobacterium smegmatis” (2012).

SMILES strings stand for the structures. In brackets after ≈: the same amount, converted by molar mass. Activity calls are given as the source filed them. The rule behind the calls is not given here.

Assay [1] has as its system Mycolicibacterium smegmatis. In words: Antibacterial activity against Mycobacterium smegmatis mc2 155 after 72 hrs by MTT assay. The format is functional. The conditions noted are these: str. MC2 155, 72 h. In outline: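 Broth dilution in Mueller-Hinton broth; compounds dissolved in DMSO, two-fold serial dilutions; inoculum adjusted to McFarland 0.5 and diluted to final 5 × 10^5 cfu/mL; cells pre-grown on Columbia blood agar with 5% horse blood, 37 °C, 72 h. Plates incubated 37 °C for 72 h; MIC read after MTT as lowest concentration inhibiting growth.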
In general terms: Tetrazolium dyes change colour on reduction, which living cells bring about.

The test system of assay [2] is Mycolicibacterium smegmatis MC2 155. Put plainly: Inhibition of Multidrug resistance efflux pump in Mycobacterium smegmatis mc2 155 assessed as modulation of EtBr-mediated antibacterial activity measuring ratio of EtBr MIC to EtBr and compound MIC at 64 mg/L after 72 hrs by MTT assay. The essentials: (§1)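 Checkerboard-type modulation by broth dilution in MHB with DMSO-dissolved modulators: either modulator held constant (half its MIC) with two-fold serially diluted antibiotic/EtBr, or antibiotic fixed with modulator serially diluted. Final inoculum 5 × 10^5 cfu/mL, 37 °C, 72 h, MTT read-out. Modulation factor quantifies shift in antibiotic/EtBr MIC; FICI assesses combination effect.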

For assay [3] the test system is unchanged. In words: Inhibition of Multidrug resistance efflux pump in Mycobacterium smegmatis mc2 155 assessed as modulation of ciprofloxacin-mediated antibacterial activity measuring ratio of ciprofloxacin MIC to ciprofloxacin and compound MIC at 64 mg/L after 72 hrs by MTT assay. The essentials:
as §1

The test system is the same in assay [4]. Put plainly: Inhibition of Multidrug resistance efflux pump in Mycobacterium smegmatis mc2 155 assessed as modulation of ethambutol-mediated antibacterial activity measuring ratio of ethambutol MIC to ethambutol and compound MIC at 64 mg/L after 72 hrs by MTT assay. In outline: as §1
Assay [5] has the same test system. Put plainly: Inhibition of Multidrug resistance efflux pump in Mycobacterium smegmatis mc2 155 assessed as modulation of isoniazid-mediated antibacterial activity measuring ratio of isoniazid MIC to isoniazid and compound MIC at 64 mg/L after 72 hrs by MTT assay. The essentials: as §1
Assay [6] has the same test system. In words: Inhibition of Multidrug resistance efflux pump in Mycobacterium smegmatis mc2 155 assessed as modulation of rifampicin-mediated antibacterial activity measuring ratio of rifampicin MIC to rifampicin and compound MIC at 64 mg/L after 72 hrs by MTT assay. The essentials: as §1
The test system is the same in assay [7]. Put plainly: Inhibition of Multidrug resistance efflux pump in Mycobacterium smegmatis mc2 155 assessed as modulation of EtBr-mediated antibacterial activity measuring fractional inhibitory concentration index at 64 mg/L after 72 hrs by MTT assay. In outline:
as §1

The test system is the same in assay [8]. In words: Inhibition of Multidrug resistance efflux pump in Mycobacterium smegmatis mc2 155 assessed as modulation of rifampicin-mediated antibacterial activity measuring fractional inhibitory concentration index at 64 mg/L after 72 hrs by MTT assay. In outline:
as §1

The test system is the same in assay [9]. In words: Inhibition of Multidrug resistance efflux pump in Mycobacterium smegmatis mc2 155 assessed as EtBr accumulation measuring relative fluorescence at half the MIC measured for 60 mins by spectrophotometry relative to control. In outline: (§2)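 Overnight 7H9/ADC culture (37 °C, 100 rpm) centrifuged and resuspended in PBS with 0.05% Tween 80 to OD600 0.4. Cells mixed 1:1 with test solutions containing 0.5 mg/L EtBr and 0.4% glucose, compounds from MIC down to 1/16 MIC. Fluorescence (ex 531/em 590 nm) read every 50 s at 37 °C for 60 min; repeated at least three times.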

For assay [10] the test system is unchanged. In words: Inhibition of Multidrug resistance efflux pump in Mycobacterium smegmatis mc2 155 assessed as inhibition of EtBr efflux measuring normalized fluorescence at half the MIC measured for 60 mins by spectrophotometry relative to control.
For assay [11] the test system is unchanged. Put plainly: Inhibition of Multidrug resistance efflux pump in Mycobacterium smegmatis mc2 155 assessed as modulation of EtBr-mediated antibacterial activity measuring reduction in MIC at 1/2 of MIC after 72 hrs by MTT assay relative to control. The essentials: as §1
The test system is the same in assay [12]. In words: Inhibition of Multidrug resistance efflux pump in Mycobacterium smegmatis mc2 155 assessed as modulation of rifampicin-mediated antibacterial activity measuring reduction in MIC at 1/2 of MIC after 72 hrs by MTT assay relative to control. In outline: as §1
Assay [13] shares this test system. In words: Inhibition of Multidrug resistance efflux pump in Mycobacterium smegmatis mc2 155 assessed as modulation of EtBr-mediated antibacterial activity measuring ratio of EtBr MIC to EtBr and compound MIC at 4 mg/L after 72 hrs by MTT assay. In outline: as §1
Assay [14] shares this test system. In words: Inhibition of Multidrug resistance efflux pump in Mycobacterium smegmatis mc2 155 assessed as modulation of isoniazid-mediated antibacterial activity measuring ratio of isoniazid MIC to isoniazid and compound MIC at 4 mg/L after 72 hrs by MTT assay. In outline:
as §1

The test system is the same in assay [15]. In words: Inhibition of Multidrug resistance efflux pump in Mycobacterium smegmatis mc2 155 assessed as modulation of rifampicin-mediated antibacterial activity measuring ratio of rifampicin MIC to rifampicin and compound MIC at 4 mg/L after 72 hrs by MTT assay. The essentials:
as §1

For assay [16] the test system is unchanged. Put plainly: Inhibition of Multidrug resistance efflux pump in Mycobacterium smegmatis mc2 155 assessed as EtBr accumulation measuring relative fluorescence at MIC measured for 60 mins by spectrophotometry relative to control. The essentials: as §2
Assay [17] shares this test system. Put plainly: Inhibition of Multidrug resistance efflux pump in Mycobacterium smegmatis mc2 155 assessed as EtBr accumulation measuring relative fluorescence at 1/4 of MIC measured for 60 mins by spectrophotometry relative to control. In outline: as §2
For assay [18] the test system is unchanged. Put plainly: Inhibition of Multidrug resistance efflux pump in Mycobacterium smegmatis mc2 155 assessed as EtBr accumulation measuring relative fluorescence at lower MIC measured for 60 mins by spectrophotometry relative to control. The essentials:
as §2

Assay [19] shares this test system. Put plainly: Inhibition of Multidrug resistance efflux pump in Mycobacterium smegmatis mc2 155 assessed as EtBr accumulation measuring relative fluorescence at 1/8 of MIC measured for 60 mins by spectrophotometry relative to control. In outline: as §2
The test system is the same in assay [20]. Put plainly: Inhibition of Multidrug resistance efflux pump in Mycobacterium smegmatis mc2 155 assessed as inhibition of EtBr efflux measuring relative fluorescence at 1/8 of MIC measured for 60 mins by spectrophotometry relative to control.
Assay [21] shares this test system. In words: Inhibition of Multidrug resistance efflux pump in Mycobacterium smegmatis mc2 155 assessed as inhibition of EtBr efflux measuring relative fluorescence at lower MIC measured for 60 mins by spectrophotometry relative to control.

For orientation: MIC means the lowest concentration that inhibits growth of the organism. Read a low MIC as greater potency.

In [1], `COc1ccc(CCN(C)CCCC(C#N)(c2ccc(OC)c(OC)c2)C(C)C)cc1OC` (stereo unspecified) [VERAPAMIL] yielded an MIC of 512 µg/mL (≈ 1130 µM).

Turning to `NNC(=O)c1ccncc1` [ISONIAZID], the MIC in assay [1] came out at 4 µg/mL (≈ 29.2 µM).

For the compound `O[C@@H](CCc1ccccc1)C[C@H](O)/C=C/c1ccccc1`, in assay [1], the MIC was at least 128 µg/mL. Besides, the Ratio in assay [2] was 8; in assay [3] it was 2; in assay [4], 2; in [5], 2; in [6], 4. The fractional inhibitory concentration index (FICI) in [7] came out at 0.25; in [8], 0.75. In [9], the RFU is 16500. In addition, the normalized EtBr fluorescence relative to control in assay [10] came to 0.746. Further, the fold change (FC) in assay [11] and in assay [12] was 4 in each case.

As to `CC/C=C\C/C=C\C/C=C\CCCCCCCC(=O)O` [LINOLENIC ACID], the lowest concentration to inhibit growth in [1] (MIC) was 8 µg/mL (≈ 28.7 µM). For the same compound, the Ratio in [13] turned out to be 4; in [14], 1; in assay [15], 4. In addition, the fold change (FC) in assay [11] and in assay [12] was 4 throughout.

In [1], `CCCCCCCCCCCCCCCC(=O)O` [PALMITIC ACID] registered an MIC of 128 µg/mL (≈ 499 µM). Further, the Ratio came to 1 in assay [2] and 0.5 in assay [5].

`CCCCCCCC/C=C\CCCCCCCC(=O)O` [OLEIC ACID]: the MIC in assay [1] is 8 µg/mL (≈ 28.3 µM). The Ratio in [13] was determined as 1; in [14], 1; in [15], 4.

As for `O=C(/C=C/C=C/c1ccccc1)CCc1ccccc1`, the minimum inhibitory concentration (MIC) in [1] is at least 128 µg/mL. In addition, the Ratio in assay [2] came out at 4; in assay [3], 1; in assay [4], 1; in assay [5], 1; in assay [6] it was 4. The fractional inhibitory concentration index (FICI) amounted to 0.27 in assay [7] and 0.28 in assay [8]. In assay [9], the RFU was determined as 19400. For the same compound, the inhibition entry in assay [16], in assay [17], in assay [19] and in assay [20] was “Active” throughout. Moreover, the inhibition result in assay [18] and in assay [21] was “Dose-dependent effect” each time. Moreover, in assay [10], the normalized EtBr fluorescence relative to control was determined as 0.806. For the same compound, the fold change (FC) in assay [11] and in assay [12] was 4 each time.

For the compound `CN(C)CCCN1c2ccccc2Sc2ccc(Cl)cc21` [CHLORPROMAZINE], it took 64 µg/mL (≈ 201 µM) to inhibit growth in [1] (MIC).
